Test results from ChEMBL document CHEMBL4342497, “Design, Synthesis, and Conformation-Activity Study of Unnatural Bridged Bicyclic Depsipeptides as Highly Potent Hypoxia Inducible Factor-1 Inhibitors and Antitumor Agents” (J Med Chem, 2020).
The source made the active and inactive calls. The rule behind the calls is not given here.

Key:
[1] = Inhibition of HIF1 (unknown origin) expressed in HEK293 cells assessed as reduction in hypoxia-induced HIF1 activation pre-incubated for 1 hrs before hypoxia exposure for 24 hrs by luciferase reporter gene assay; type: cell-based; settings: Homo sapiens
Procedure, shortened: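 HEK293 cells stably carrying HRE reporter plasmid p2.1, seeded at 8.0×10^4 per well and grown 24 h in normoxia. Medium changed to fresh medium with 0.25% DMSO and a range of compound concentrations for 1 h, then 24 h at 1% O2 or normoxia. Luciferase activity normalised to protein content. IC50 as mean ± SD, n = 3.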

MCF7 [2] = test: Inhibition of hypoxia-induced HIF1 protein expression in human MCF7 cells incubated for 16 hrs by Western blot analysis; type: functional, cell-based
Procedure, shortened: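 MCF-7 cells (2.5×10^6 per 100 mm dish) exposed to several compound concentrations for 16 h under 20% or 1% O2. Lysates run on 8% SDS-PAGE and blotted to nitrocellulose. Blocked in 5% milk, probed with anti-HIF-1α (1:1000) and β-actin (1:3000), then HRP secondary. Detected by chemiluminescence.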

MCF7 [3] = test: Inhibition of hypoxia-induced HIF1 mRNA expression in human MCF7 cells incubated for 16 hrs by RT-PCR analysis; type: functional, cell-based
MCF7 [4] = test: Cytotoxicity against human MCF7 cells assessed as reduction in cell viability incubated for 24 hrs by MTT assay; type: functional, cell-based; settings: MCF7, 24 h
Procedure, shortened: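 MCF-7 cells seeded at 8.0×10^3 per well and treated with compound for 24 h. MTT 0.5 mg/mL added for 4 h at 37 °C after medium exchange, then DMSO lysis and absorbance at 570 nm. IC50 as mean ± SD, n = 3.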

[5] = Retardation factor of the compound
MCF7 [6] = test: Cytotoxicity against human MCF7 cells assessed as reduction in cell viability incubated for 72 hrs by MTT assay; type: functional, cell-based; settings: MCF7, 72 h
Procedure, shortened: (§1)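 Cells seeded overnight at 3.0×10^3 (A549), 5.0×10^3 (HT29) or 4.0×10^3 (MCF-7, MDA-MB-231) per well, then exposed to compound for 72 h. Medium replaced, MTT 0.5 mg/mL added for 4 h at 37 °C, cells lysed in DMSO, absorbance read at 570 nm. IC50 as mean ± SD, n = 3. Final DMSO below 1.0%.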

MDA-MB-231 = test: Cytotoxicity against human MDA-MB-231 cells assessed as reduction in cell viability incubated for 72 hrs by MTT assay; type: functional, cell-based; settings: MDA-MB-231, 72 h; procedure, shortened: as §1
A549 = test: Cytotoxicity against human A549 cells assessed as reduction in cell viability incubated for 72 hrs by MTT assay; type: functional, cell-based; settings: A549, 72 h; procedure, shortened: as §1
HT-29 = test: Cytotoxicity against human HT-29 cells assessed as reduction in cell viability incubated for 72 hrs by MTT assay; type: functional, cell-based; settings: HT-29, 72 h; procedure, shortened: as §1
[7] = Binding affinity to synthetic d(ACGTAGAACGT) dsDNA assessed as melting temperature at 2.5 uM by SYBR green I dye dependent differential scanning fluorimetry based thermal denaturation method (reference value: 44.2 +/- 1.0 degC)
[8] = Binding affinity to synthetic 5'-FAM-CCCTACGTATATGAAAATATACGTAGGG-BHQ1-3' dsDNA assessed as melting temperature at 2.5 uM by SYBR green I dye dependent differential scanning fluorimetry based thermal denaturation method (reference value: 70.7 +/- 0.0 degC)
MCF7 [9] = test: Cytotoxicity against human MCF7 cells assessed as reduction in cell viability; type: functional, cell-based
Procedure, shortened: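 MTT viability assay. For the 72 h format, cells were plated overnight at 4.0×10^3 cells/well and then exposed to compounds for 72 h. For the 24 h screening format, cells were plated at 8.0×10^3 cells/well and exposed for 24 h. Medium was then refreshed, MTT was added at 0.5 mg/mL for 4 h at 37 °C, and cells were lysed in DMSO. Absorbance was read at 570 nm. IC50 reported as mean ± SD, n = 3.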

[10] = Inhibition of HIF1 (unknown origin) expressed in HEK293 cells assessed as reduction in hypoxia-induced HIF1 activation by luciferase reporter gene assay; type: cell-based; settings: Homo sapiens
Procedure, shortened: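 HEK293 clone stably carrying the p2.1 HRE-luciferase reporter, seeded at 8.0×10^4 cells/well and grown 24 h under normoxia. Cells were given fresh medium containing 0.25% DMSO and a range of compound concentrations for 1 h, then held under hypoxia (1% O2) or normoxia for 24 h. Luciferase activity was measured with a kit and normalised to protein content. IC50 reported as mean ± SD, n = 3.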

SMILES | IC50 [1] [nM] | Tm [7] [°C] | Tm [8] [°C] | inhibition (MCF7 [2]) | inhibition (MCF7 [3]) | IC50 (MCF7 [4]) [nM] | Rm [5] | IC50 (MCF7 [6]) [nM] | IC50 (MDA-MB-231) [nM] | IC50 (A549) [nM] | IC50 (HT-29) [nM] | IC50 (MCF7 [9]) [nM] | IC50 [10] [nM]
CC(C)[C@@H]1C(=O)OC[C@H](NC(=O)c2cnc3ccccc3n2)C(=O)N[C@H](C)C(=O)N(C)[C@@H]2CSSC[C@H](C(=O)N1C)N(C)C(=O)[C@@H](C)NC(=O)[C@@H](NC(=O)c1cnc3ccccc3n1)COC(=O)[C@@H](C(C)C)N(C)C2=O | > 100000 |  |  | inactive | inactive | > 100000 | 0.15 |  |  |  |  |  | 
CC[C@H](C)[C@H]1C(=O)OC[C@@H](NC(=O)c2cnc3ccccc3n2)C(=O)N[C@@H](C)C(=O)N(C)[C@H]2CSSC[C@@H](C(=O)N1C)N(C)C(=O)[C@H](C)NC(=O)[C@H](NC(=O)c1cnc3ccccc3n1)COC(=O)[C@H]([C@@H](C)CC)N(C)C2=O | 60 |  |  |  |  | 4000 | 0.45 |  |  |  |  |  | 
CSC[C@H]1C(=O)N(C)[C@@H](C(C)C)C(=O)OC[C@@H](NC(=O)c2cnc3ccccc3n2)C(=O)N[C@@H](C)C(=O)N(C)[C@@H](CSC)C(=O)N(C)[C@@H](C(C)C)C(=O)OC[C@@H](NC(=O)c2cnc3ccccc3n2)C(=O)N[C@@H](C)C(=O)N1C | 222 |  |  |  |  | 4300 | 0.34 |  |  |  |  |  | 
CC(=O)N[C@@H]1COC(=O)[C@H](C(C)C)N(C)C(=O)[C@@H]2CSSC[C@@H](C(=O)N(C)[C@@H](C(C)C)C(=O)OC[C@@H](NC(C)=O)C(=O)N[C@@H](C)C(=O)N2C)N(C)C(=O)[C@H](C)NC1=O | > 100000 |  |  |  |  | 15500 | -0.3 |  |  |  |  |  | 
CC(C)[C@H]1C(=O)OC[C@@H](NC(=O)c2cnc3ccccc3n2)C(=O)N[C@@H](C)C(=O)N(C)[C@H]2CSC[C@@H](C(=O)N1C)N(C)C(=O)[C@H](C)NC(=O)[C@H](NC(=O)c1cnc3ccccc3n1)COC(=O)[C@H](C(C)C)N(C)C2=O | 2.4 |  |  | Dose-dependent effect |  |  | 0.2 | 9.7 | 8 | 16.2 | 16.2 |  | 
CC(C)[C@H]1C(=O)OC[C@@H](NC(=O)CNC(=O)c2cnc3ccccc3n2)C(=O)N[C@@H](C)C(=O)N(C)[C@H]2CSSC[C@@H](C(=O)N1C)N(C)C(=O)[C@H](C)NC(=O)[C@H](NC(=O)CNC(=O)c1cnc3ccccc3n1)COC(=O)[C@H](C(C)C)N(C)C2=O | > 100000 |  |  |  |  | 13600 | -0.05 |  |  |  |  |  | 
CC[C@H](C)[C@H]1C(=O)OC[C@@H](NC(=O)c2cnc3ccccc3n2)C(=O)N[C@@H](C)C(=O)N(C)[C@H]2CSSC[C@@H](C(=O)N1C)N(C)C(=O)[C@H](C)NC(=O)[C@H](NC(=O)c1cnc3ccccc3n1)COC(=O)[C@H](C(C)C)N(C)C2=O | 55.5 |  |  |  |  | 4100 | 0.39 |  |  |  |  |  | 
CC(C)[C@@H]1C(=O)OC[C@@H](NC(=O)c2cnc3ccccc3n2)C(=O)N[C@@H](C)C(=O)N(C)[C@H]2CSSC[C@@H](C(=O)N1C)N(C)C(=O)[C@H](C)NC(=O)[C@H](NC(=O)c1cnc3ccccc3n1)COC(=O)[C@@H](C(C)C)N(C)C2=O | 590 |  |  |  |  | 6100 | 0.25 |  |  |  |  |  | 
CC(C)[C@H]1C(=O)OC[C@@H](NC(=O)c2cnc3ccccc3n2)C(=O)N[C@@H](C)C(=O)N(C)[C@H]2CSSC[C@@H](C(=O)N1C)N(C)C(=O)[C@H](C)NC(=O)[C@H](NC(=O)c1cnc3ccccc3n1)COC(=O)[C@@H](C(C)C)N(C)C2=O | 2000 |  |  |  |  | 24300 | 0.24 |  |  |  |  |  | 
CC(C)[C@H]1C(=O)OC[C@@H](NC(=O)c2cnc3ccccc3n2)C(=O)N[C@@H](C)C(=O)N(C)[C@H]2CSSC[C@@H](C(=O)N1C)N(C)C(=O)[C@H](C)NC(=O)[C@H](NC(=O)c1cnc3ccccc3n1)COC(=O)[C@H](C(C)C)N(C)C2=O [TRIOSTIN] | 26.9 | 47.2 | 78 |  |  | 2000 | 0.15 | 212 | 178 | 322 | 340 | 4100 | 26.9
CC(=O)SC[C@H]1C(=O)N(C)[C@@H](C(C)C)C(=O)OC[C@@H](NC(=O)c2cnc3ccccc3n2)C(=O)N[C@@H](C)C(=O)N(C)[C@@H](CSC(C)=O)C(=O)N(C)[C@@H](C(C)C)C(=O)OC[C@@H](NC(=O)c2cnc3ccccc3n2)C(=O)N[C@@H](C)C(=O)N1C | 235 |  |  |  |  | 8700 | 0.23 |  |  |  |  |  | 

Continued, in another order:

IC50 [1] [nM] | Tm [7] [°C] | Tm [8] [°C] | SMILES | inhibition (MCF7 [2]) | inhibition (MCF7 [3]) | IC50 (MCF7 [4]) [nM] | Rm [5] | IC50 (MCF7 [6]) [nM] | IC50 (MDA-MB-231) [nM] | IC50 (A549) [nM] | IC50 (HT-29) [nM] | IC50 (MCF7 [9]) [nM] | IC50 [10] [nM]
1 | 52.5 | 81.3 | CC(C)[C@H]1C(=O)OC[C@@H](NC(=O)c2cnc3ccccc3n2)C(=O)N[C@@H](C)C(=O)N(C)[C@H]2C/C=C\C[C@@H](C(=O)N1C)N(C)C(=O)[C@H](C)NC(=O)[C@H](NC(=O)c1cnc3ccccc3n1)COC(=O)[C@H](C(C)C)N(C)C2=O | Dose-dependent effect |  | 13.4 | 0.25 | 2.9 | 3.2 | 5.3 | 6.2 |  | 
2 |  |  | CC(C)[C@H]1C(=O)OC[C@@H](NC(=O)c2cnc3ccccc3n2)C(=O)N[C@@H](C)C(=O)N(C)[C@H]2C[Se]C[C@@H](C(=O)N1C)N(C)C(=O)[C@H](C)NC(=O)[C@H](NC(=O)c1cnc3ccccc3n1)COC(=O)[C@H](C(C)C)N(C)C2=O | Dose-dependent effect |  |  | 0.2 | 7.1 | 6.8 | 14.5 | 11.7 |  | 
25.2 |  |  | CC(C)[C@H]1C(=O)OC[C@@H](NC(=O)c2cnc3ccccc3n2)C(=O)N[C@@H](C)C(=O)N(C)[C@H]2CSC(C)(C)SC[C@@H](C(=O)N1C)N(C)C(=O)[C@H](C)NC(=O)[C@H](NC(=O)c1cnc3ccccc3n1)COC(=O)[C@H](C(C)C)N(C)C2=O |  |  | 5900 | 0.31 |  |  |  |  |  | 
0.35 | 55.8 | 81.6 | CSC1SC[C@H]2C(=O)N(C)[C@@H](C(C)C)C(=O)OC[C@@H](NC(=O)c3cnc4ccccc4n3)C(=O)N[C@@H](C)C(=O)N(C)[C@@H]1C(=O)N(C)[C@@H](C(C)C)C(=O)OC[C@@H](NC(=O)c1cnc3ccccc3n1)C(=O)N[C@@H](C)C(=O)N2C (some centres undefined) |  | inactive | 5.5 | 0.28 | 2 | 2.3 | 4.7 | 3.5 | 5.5 | 0.35
0.09 | 54.3 |  | CC(C)[C@H]1C(=O)OC[C@@H](NC(=O)c2nc3ccccc3cc2O)C(=O)N[C@@H](C)C(=O)N(C)[C@H]2C/C=C\C[C@@H](C(=O)N1C)N(C)C(=O)[C@H](C)NC(=O)[C@H](NC(=O)c1nc3ccccc3cc1O)COC(=O)[C@H](C(C)C)N(C)C2=O | Dose-dependent effect |  |  | 0.52 | 0.22 |  |  |  |  | 
6.3 |  |  | CC(C)[C@H]1C(=O)OC[C@@H](NC(=O)c2cnc3ccccc3n2)C(=O)N[C@@H](C)C(=O)N(C)[C@H]2CCCC[C@@H](C(=O)N1C)N(C)C(=O)[C@H](C)NC(=O)[C@H](NC(=O)c1cnc3ccccc3n1)COC(=O)[C@H](C(C)C)N(C)C2=O |  |  | 123 | 0.32 | 23.5 | 25.3 | 71.9 | 57.4 |  | 
32.3 |  |  | CC(C)[C@H]1C(=O)OC[C@@H](NC(=O)c2cnc3ccccc3n2)C(=O)N[C@@H](C)C(=O)N(C)[C@@H](CS)C(=O)N(C)[C@@H](C(C)C)C(=O)OC[C@@H](NC(=O)c2cnc3ccccc3n2)C(=O)N[C@@H](C)C(=O)N(C)[C@@H](CS)C(=O)N1C |  |  | 2700 | 0.28 |  |  |  |  |  | 
